Experimental data published in ChEMBL document CHEMBL5058577, “EUbOPEN Chemogenomics Library 2 (Multiplex)” (2022).

Tested on: U2OS
Test: Multiplex assay against U2OS
Assay type: toxicity, cell-based
Conditions: human
How it was run: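 Live cells carried four stains from seeding: Hoechst33342, BioTracker Green Microtubule Cytoskeleton Dye, MitoTracker Red and Annexin V Alexa Fluor 680. They were imaged on a CQ1 microscope at 37°C and 5% CO2 after compound addition. Using CellPathfinder machine-learning gating, cells were split into Hoechst high-intensity objects or normal cells, normal cells into healthy, pyknosed or fragmented nuclei, and pyknosed cells into mitotic or apoptotic; tubulin, mitochondrial-mass and membrane-permeability phenotypes are per cents of healthy-nucleus cells.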

[1] = 12 h, 1 µM, compound concentration 1 uM, replicate 1
[2] = 12 h, 1 µM, compound concentration 1 uM, replicate 2
[3] = 12 h, 10 µM, compound concentration 10 uM, replicate 1
[4] = 12 h, 10 µM, compound concentration 10 uM, replicate 2
[5] = 24 h, 1 µM, compound concentration 1 uM, replicate 1
[6] = 24 h, 1 µM, compound concentration 1 uM, replicate 2
[7] = 24 h, 10 µM, compound concentration 10 uM, replicate 1
[8] = 24 h, 10 µM, compound concentration 10 uM, replicate 2
[9] = 48 h, 1 µM, compound concentration 1 uM, replicate 1
[10] = 48 h, 1 µM, compound concentration 1 uM, replicate 2
[11] = 48 h, 10 µM, compound concentration 10 uM, replicate 1
[12] = 48 h, 10 µM, compound concentration 10 uM, replicate 2

`O=C(NCCN1CCC(n2c(=O)[nH]c3cc(Cl)ccc32)CC1)c1ccc(F)cc1` [HALOPEMIDE] was tested, and the “Population Apoptotic (%)” value [1] was 95%, the “Population Fragmented Nuclei (%)” value [1] was 24% and the “Population Healthy Nuclei (%)” value [1] was 65%. For the same compound, the “Population Hoechst High Intensity Objects (%)” value [1] was 1%, the “Population Membrane Permeable-Phenotype (%)” value [1] was 6% and the “Population Mitochondria Different-Phenotype (%)” value [1] was 1%. For the same compound, the “Population Mitotic Cells (%)” value [1] was 4%, the “Population Normal (%)” value [1] was 98% and the “Population Pyknosed Nuclei (%)” value [1] was 10%. For the same compound, the “Population Tubulin-Different-Phenotype (%)” value [1] was 2%, the “Total Cell Count” value [1] was 209 and the “Population Apoptotic (%)” value [2] was 50%. For the same compound, the “Population Fragmented Nuclei (%)” value [2] was 13%, the “Population Healthy Nuclei (%)” value [2] was 79% and the “Population Hoechst High Intensity Objects (%)” value [2] was 0%. The “Population Membrane Permeable-Phenotype (%)” value [2] was 7%, the “Population Mitochondria Different-Phenotype (%)” value [2] was 2% and the “Population Mitotic Cells (%)” value [2] was 50%. For the same compound, the “Population Normal (%)” value [2] was 100%, the “Population Pyknosed Nuclei (%)” value [2] was 7% and the “Population Tubulin-Different-Phenotype (%)” value [2] was 3%. The “Total Cell Count” value [2] was 105, the “Population Apoptotic (%)” value [3] was 68% and the “Population Fragmented Nuclei (%)” value [3] was 19%. The “Population Healthy Nuclei (%)” value [3] was 65%, the “Population Hoechst High Intensity Objects (%)” value [3] was 4% and the “Population Membrane Permeable-Phenotype (%)” value [3] was 23%. The “Population Mitochondria Different-Phenotype (%)” value [3] was 11%, the “Population Mitotic Cells (%)” value [3] was 31% and the “Population Normal (%)” value [3] was 95%. For the same compound, the “Population Pyknosed Nuclei (%)” value [3] was 15%, the “Population Tubulin-Different-Phenotype (%)” value [3] was 15% and the “Total Cell Count” value [3] was 244. The “Population Apoptotic (%)” value [4] was 61%, the “Population Fragmented Nuclei (%)” value [4] was 12% and the “Population Healthy Nuclei (%)” value [4] was 78%. For the same compound, the “Population Hoechst High Intensity Objects (%)” value [4] was 1%, the “Population Membrane Permeable-Phenotype (%)” value [4] was 26% and the “Population Mitochondria Different-Phenotype (%)” value [4] was 32%. For the same compound, the “Population Mitotic Cells (%)” value [4] was 38%, the “Population Normal (%)” value [4] was 98% and the “Population Pyknosed Nuclei (%)” value [4] was 8%. The “Population Tubulin-Different-Phenotype (%)” value [4] was 27%, the “Total Cell Count” value [4] was 152 and the “Population Apoptotic (%)” value [5] was 91%. The “Population Fragmented Nuclei (%)” value [5] was 22%, the “Population Healthy Nuclei (%)” value [5] was 68% and the “Population Hoechst High Intensity Objects (%)” value [5] was 1%. The “Population Membrane Permeable-Phenotype (%)” value [5] was 6%, the “Population Mitochondria Different-Phenotype (%)” value [5] was 1% and the “Population Mitotic Cells (%)” value [5] was 8%. The “Population Normal (%)” value [5] was 98%, the “Population Pyknosed Nuclei (%)” value [5] was 9% and the “Population Tubulin-Different-Phenotype (%)” value [5] was 1%. For the same compound, the “Total Cell Count” value [5] was 241, the “Population Apoptotic (%)” value [6] was 81% and the “Population Fragmented Nuclei (%)” value [6] was 15%. For the same compound, the “Population Healthy Nuclei (%)” value [6] was 72%, the “Population Hoechst High Intensity Objects (%)” value [6] was 0% and the “Population Membrane Permeable-Phenotype (%)” value [6] was 10%. The “Population Mitochondria Different-Phenotype (%)” value [6] was 3%, the “Population Mitotic Cells (%)” value [6] was 18% and the “Population Normal (%)” value [6] was 99%. The “Population Pyknosed Nuclei (%)” value [6] was 12%, the “Population Tubulin-Different-Phenotype (%)” value [6] was 8% and the “Total Cell Count” value [6] was 132. The “Population Apoptotic (%)” value [7] was 75%, the “Population Fragmented Nuclei (%)” value [7] was 17% and the “Population Healthy Nuclei (%)” value [7] was 64%. The “Population Hoechst High Intensity Objects (%)” value [7] was 2%, the “Population Membrane Permeable-Phenotype (%)” value [7] was 15% and the “Population Mitochondria Different-Phenotype (%)” value [7] was 10%. The “Population Mitotic Cells (%)” value [7] was 25%, the “Population Normal (%)” value [7] was 97% and the “Population Pyknosed Nuclei (%)” value [7] was 18%. For the same compound, the “Population Tubulin-Different-Phenotype (%)” value [7] was 7%, the “Total Cell Count” value [7] was 271 and the “Population Apoptotic (%)” value [8] was 63%. The “Population Fragmented Nuclei (%)” value [8] was 16%, the “Population Healthy Nuclei (%)” value [8] was 71% and the “Population Hoechst High Intensity Objects (%)” value [8] was 3%. The “Population Membrane Permeable-Phenotype (%)” value [8] was 26%, the “Population Mitochondria Different-Phenotype (%)” value [8] was 23% and the “Population Mitotic Cells (%)” value [8] was 36%. For the same compound, the “Population Normal (%)” value [8] was 96%, the “Population Pyknosed Nuclei (%)” value [8] was 12% and the “Population Tubulin-Different-Phenotype (%)” value [8] was 21%. For the same compound, the “Total Cell Count” value [8] was 159, the “Population Apoptotic (%)” value [9] was 68% and the “Population Fragmented Nuclei (%)” value [9] was 16%. The “Population Healthy Nuclei (%)” value [9] was 75%, the “Population Hoechst High Intensity Objects (%)” value [9] was 2% and the “Population Membrane Permeable-Phenotype (%)” value [9] was 4%. The “Population Mitochondria Different-Phenotype (%)” value [9] was 2%, the “Population Mitotic Cells (%)” value [9] was 32% and the “Population Normal (%)” value [9] was 97%. For the same compound, the “Population Pyknosed Nuclei (%)” value [9] was 7%, the “Population Tubulin-Different-Phenotype (%)” value [9] was 2% and the “Total Cell Count” value [9] was 337. For the same compound, the “Population Apoptotic (%)” value [10] was 95%, the “Population Fragmented Nuclei (%)” value [10] was 17% and the “Population Healthy Nuclei (%)” value [10] was 69%. For the same compound, the “Population Hoechst High Intensity Objects (%)” value [10] was 1%, the “Population Membrane Permeable-Phenotype (%)” value [10] was 9% and the “Population Mitochondria Different-Phenotype (%)” value [10] was 5%. The “Population Mitotic Cells (%)” value [10] was 4%, the “Population Normal (%)” value [10] was 98% and the “Population Pyknosed Nuclei (%)” value [10] was 12%. For the same compound, the “Population Tubulin-Different-Phenotype (%)” value [10] was 6%, the “Total Cell Count” value [10] was 187 and the “Population Apoptotic (%)” value [11] was 81%. For the same compound, the “Population Fragmented Nuclei (%)” value [11] was 15%, the “Population Healthy Nuclei (%)” value [11] was 69% and the “Population Hoechst High Intensity Objects (%)” value [11] was 3%. For the same compound, the “Population Membrane Permeable-Phenotype (%)” value [11] was 10%, the “Population Mitochondria Different-Phenotype (%)” value [11] was 5% and the “Population Mitotic Cells (%)” value [11] was 18%. The “Population Normal (%)” value [11] was 96%, the “Population Pyknosed Nuclei (%)” value [11] was 14% and the “Population Tubulin-Different-Phenotype (%)” value [11] was 5%. The “Total Cell Count” value [11] was 382, the “Population Apoptotic (%)” value [12] was 77% and the “Population Fragmented Nuclei (%)” value [12] was 13%. For the same compound, the “Population Healthy Nuclei (%)” value [12] was 67%, the “Population Hoechst High Intensity Objects (%)” value [12] was 6% and the “Population Membrane Permeable-Phenotype (%)” value [12] was 16%. The “Population Mitochondria Different-Phenotype (%)” value [12] was 12%, the “Population Mitotic Cells (%)” value [12] was 22% and the “Population Normal (%)” value [12] was 93%. For the same compound, the “Population Pyknosed Nuclei (%)” value [12] was 18%, the “Population Tubulin-Different-Phenotype (%)” value [12] was 6% and the “Total Cell Count” value [12] was 197.
